Experimental data from ChEMBL document CHEMBL1811811, “Characterization of anticancer properties of 2,6-diisopropylphenol-docosahexaenoate and analogues in breast cancer cells” (Bioorg Med Chem, 2010).
Calls of active or inactive are those of the source. No cut-off for these calls is given here.

Legend:
MDA-MB-231 [1] = experiment: Total growth inhibition of human MDA-MB-231 cells after 48 hrs by WST1 assay; format: functional
Procedure, shortened: (§1)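 Cells seeded at 5000/well, grown overnight (18 h) in DMEM complete medium, then switched to DMEM with 2% FBS plus treatment for 48 h at 37 °C, 5% CO2; ethanol vehicle control. WST-1 read at day 0 (baseline, X) and end; growth normalized as (Y−X)/X×100, 100 to 0 = growth inhibition, 0 to −100 = cell death. Mean ± SD, at least four experiments.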

MDA-MB-231 [2] = experiment: Growth inhibition of human MDA-MB-231 cells after 48 hrs by WST1 assay; format: functional, cell-based; procedure, shortened: as §1
MDA-MB-231 [3] = experiment: Induction of apoptosis in human MDA-MB-231 cells assessed as viable cells at 1 uM after 24 hrs by annexin V/propidium iodide staining based FACS flow cytometry (reference value: 89 +/- 1 %); format: functional; conditions: MDA-MB-231, 24 h, read-out: Activity
MDA-MB-231 [4] = experiment: Growth inhibition of human MDA-MB-231 cells at 25 uM after 48 hrs by WST1 assay; format: functional, cell-based; procedure, shortened: as §1
MDA-MB-231 [5] = experiment: Induction of apoptosis in human MDA-MB-231 cells assessed as necrotic cells at 10 uM after 24 hrs by annexin V/propidium iodide staining based FACS flow cytometry (reference value: 9.2 +/- 0.8 %); format: functional
MDA-MB-231 [6] = experiment: Induction of apoptosis in human MDA-MB-231 cells assessed as necrotic cells at 1 uM after 24 hrs by annexin V/propidium iodide staining based FACS flow cytometry (reference value: 9.2 +/- 0.8 %); format: functional
Serum [7] = experiment: Stability in human serum at 1 mM incubated for 2 hrs at 37 degC by HPLC; conditions: 1000 µM
Serum [8] = experiment: Stability in mouse serum at 1 mM incubated for 2 hrs at 37 degC by HPLC; conditions: 1000 µM
[9] = target: T1, Histone deacetylase (Homo sapiens) (UniProt Q13547+O15379+Q9UBN7+Q92769+Q9UQL6+Q8WUI4+Q9BY41+Q96DB2+P56524+Q9UKV0+Q969S8); experiment: Inhibition of HDAC in human MDA-MB-231 cells up to 25 uM after 2 hrs relative to control; format: cell-based
Procedure, shortened: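 MDA-MB-231 cells treated 2 h at 37 °C in DMEM with 2% FBS with varying concentrations; rinsed in PBS, trypsinized, normalized to 2×10^6 cells/mL in PBS with 0.1% Triton X-100, sonicated on ice. Total (non-specific) HDAC activity measured with a fluorometric kit; trichostatin A used for maximum inhibition to correct non-specific readings. Expressed as % of total HDAC activity versus vehicle.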

MDA-MB-231 [10] = experiment: Induction of apoptosis in human MDA-MB-231 cells assessed as apoptotic cells at 1 uM after 24 hrs by annexin V/propidium iodide staining based FACS flow cytometry (reference value: 1.8 +/- 0.3 %); format: functional
MDA-MB-231 [11] = experiment: Induction of apoptosis in human MDA-MB-231 cells assessed as viable cells at 10 uM after 24 hrs by annexin V/propidium iodide staining based FACS flow cytometry (reference value: 89 +/- 1 %); format: functional; conditions: MDA-MB-231, 24 h, read-out: Activity
MDA-MB-231 [12] = experiment: Induction of apoptosis in human MDA-MB-231 cells assessed as apoptotic cells at 10 uM after 24 hrs by annexin V/propidium iodide staining based FACS flow cytometry (reference value: 1.8 +/- 0.3 %); format: functional
HMEC [13] = experiment: Cytotoxicity against human HMEC cells at 25 uM after 48 hrs by WST1 assay; format: cell-based; procedure, shortened: as §1
AU565 [14] = experiment: Cytotoxicity against human AU565 cells at 25 uM after 48 hrs by WST1 assay; format: functional, cell-based; procedure, shortened: as §1
MCF7 [15] = experiment: Growth inhibition of human MCF7 cells at 25 uM after 48 hrs by WST1 assay; format: functional, cell-based; procedure, shortened: as §1
MDA-MB-361 [16] = experiment: Cytotoxicity against human MDA-MB-361 cells at 25 uM after 48 hrs by WST1 assay; format: functional, cell-based; procedure, shortened: as §1
AU565 [17] = experiment: Growth inhibition of human AU565 cells at 25 uM after 48 hrs by WST1 assay; format: functional, cell-based; procedure, shortened: as §1
HMEC [18] = experiment: Growth inhibition of human HMEC cells at 25 uM after 48 hrs by WST1 assay; format: cell-based; procedure, shortened: as §1
MDA-MB-361 [19] = experiment: Growth inhibition of human MDA-MB-361 cells at 25 uM after 48 hrs by WST1 assay; format: functional, cell-based; procedure, shortened: as §1
MCF7 [20] = experiment: Cytotoxicity against human MCF7 cells at 25 uM after 48 hrs by WST1 assay; format: functional, cell-based; procedure, shortened: as §1
[21] = target: T1, Histone deacetylase (Homo sapiens); experiment: Inhibition of HDAC in human MDA-MB-231 cells at 10 to 25 uM after 2 hrs relative to control; format: cell-based
Procedure, shortened: (§2)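 Cells exposed 2 h at 37 °C to varying concentrations in DMEM/2% FBS, washed, trypsinized, adjusted to 2×10^6 cells/mL in PBS with 0.1% Triton X-100, and sonicated on ice. Total HDAC activity measured with a fluorometric kit; trichostatin A used as maximum inhibition to correct non-specific signal. Expressed as % of total HDAC activity versus vehicle.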

MDA-MB-231 [22] = experiment: Cytotoxicity against human MDA-MB-231 cells at 10 uM after 48 hrs by WST1 assay; format: functional, cell-based; procedure, shortened: as §1
[23] = target: T1, Histone deacetylase (Homo sapiens); experiment: Inhibition of HDAC in human MDA-MB-231 cells after 2 hrs; format: cell-based; procedure, shortened: as §2
[24] = Homo sapiens, MDA-MB-231, 48 h, read-out: IC50

| SMILES | TGI (MDA-MB-231 [1]; MDA-MB-231, 48 h) | IC50 (MDA-MB-231 [2]; [24]) | viability at 1 µM (MDA-MB-231 [3]) | Activity (MDA-MB-231 [5]) | Activity (MDA-MB-231 [6]) | growth inhibition (GI) (MDA-MB-231 [2]) | Activity (MDA-MB-231 [10]) | viability at 10 µM (MDA-MB-231 [11]) | Activity (MDA-MB-231 [12]) | Activity (HMEC [13]) | Activity (AU565 [14]) | growth inhibition (GI) (MCF7 [15]) | Activity (MDA-MB-361 [16]) | growth inhibition (GI) (AU565 [17]) | Activity (HMEC [18]) | growth inhibition (GI) (MDA-MB-361 [19]) | Activity (MCF7 [20]) | further results |
| --- | --- | --- | --- | --- | --- | --- | --- | --- | --- | --- | --- | --- | --- | --- | --- | --- | --- | --- |
| CC/C=C\C/C=C\C/C=C\C/C=C\C/C=C\C/C=C\CCC(=O)Nc1ccccc1C(C)C | 8.5 µM | 6.5 µM | – | – | – | – | – | – | – | – | – | – | – | – | – | – | – | – |
| CC/C=C\C/C=C\C/C=C\C/C=C\C/C=C\C/C=C\CCC(=O)O [DOCONEXENT] | – | – | 90.3% | 10.7% | 7.6% | Dose-dependent effect | 2.1% | 87.6% | 1.8% | – | – | – | – | – | – | – | – | growth inhibition (GI) (MDA-MB-231 [4]): inactive; Stability (Serum [7]): Stable; Stability (Serum [8]): Stable; inhibition [9]: inactive |
| CC(C)c1cccc(C(C)C)c1O [PROPOFOL] | – | – | 90.9% | 9.4% | 7.1% | – | 2% | 88.2% | 2.4% | Non-toxic | inactive | inactive | inactive | inactive | Non-toxic | inactive | inactive | inhibition [9]: inactive |
| CC/C=C\C/C=C\C/C=C\C/C=C\C/C=C\C/C=C\CCC(=O)Oc1ccccc1 | > 25 µM | > 25 µM | – | – | – | inactive | – | – | – | – | – | – | – | – | – | – | – | – |
| CC/C=C\C/C=C\C/C=C\C/C=C\C/C=C\C/C=C\CCC(=O)Nc1c(C(C)C)cccc1C(C)C | 5.5 µM | 3.7 µM | – | – | – | – | – | – | – | – | – | – | – | – | – | – | – | – |
| CC(C)c1ccccc1O | – | – | 93.7% | 9% | 4.9% | – | 1.5% | 88.8% | 2.2% | Non-toxic | inactive | inactive | inactive | inactive | Non-toxic | inactive | inactive | – |
| CC/C=C\C/C=C\C/C=C\C/C=C\C/C=C\C/C=C\CCC(=O)Oc1ccc(C(C)C)cc1C(C)C | 12.6 µM | 7.3 µM | – | – | – | Dose-dependent effect | – | – | – | – | – | – | – | – | – | – | – | – |
| CC/C=C\C/C=C\C/C=C\C/C=C\C/C=C\C/C=C\CCC(=O)Oc1ccccc1C1CCCCC1 | 18.7 µM | 8.4 µM | – | – | – | Dose-dependent effect | – | – | – | – | – | – | – | – | – | – | – | – |
| CC/C=C\C/C=C\C/C=C\C/C=C\C/C=C\C/C=C\CCC(=O)Nc1ccccc1 | – | – | – | – | – | – | – | – | – | – | – | – | – | – | – | – | – | TGI (MDA-MB-231 [1]): inactive; IC50 (MDA-MB-231 [2]; mda-mb-231): Not Active |
| CC/C=C\C/C=C\C/C=C\C/C=C\C/C=C\C/C=C\CCC(=O)Oc1c(C(C)C)cccc1C(C)C | 4.2 µM | 2.9 µM | 90.5% | 40.4% | 7.7% | Dose-dependent effect | 1.8% | 37.4% | 22.2% | Non-toxic | Active | Active | Active | Active | Non-toxic | Active | Active | inhibition [21]: 30%; Activity (MDA-MB-231 [22]): Active; inhibition [23]: Dose-dependent effect; Stability (Serum [7]): Stable; Stability (Serum [8]): Stable |
| CC/C=C\C/C=C\C/C=C\C/C=C\C/C=C\C/C=C\CCC(=O)Oc1ccccc1C(C)C | 12.1 µM | 8.2 µM | 89.6% | 37.5% | 8.6% | Dose-dependent effect | 1.8% | 36.2% | 26.4% | Non-toxic | Active | Active | Active | Active | Non-toxic | Active | Active | Activity (MDA-MB-231 [22]): Active; Stability (Serum [7]): Stable; Stability (Serum [8]): Stable |
| Oc1ccccc1C1CCCCC1 | – | – | – | – | – | – | – | – | – | – | – | – | – | – | – | – | – | growth inhibition (GI) (MDA-MB-231 [4]): Active |
